# Experimental data from different studies.
# Lines come from different studies, so protocols differ.
# Target: Proto-oncogene tyrosine-protein kinase Src (SRC, Homo sapiens, UniProt P12931)
SMILES,read-out,action,method,tested at,endpoint,result
CC(C)(C)c1cc(C=C(C#N)C#N)cc(Br)c1O,enzyme activity,inhibitor,,0.5 µM,remaining activity,87.4%
Cn1cc(-c2cccc(N3CCc4c(sc5c4CC(C)(C)C5)C3=O)c2CO)cc(Nc2ccncn2)c1=O,enzyme activity,inhibitor,,1 µM,inhibition,39%
COc1ncccc1-c1cnn2ccc(N3CCN(C(=O)OC(C)C)CC3)nc12,binding,,competition with immobilised ligand,1 µM,remaining binding,100%
Cn1cc(-c2cc(F)cc(N3CCn4c(cc5c4CCCC5)C3=O)c2CO)cc(Nc2ccc(N3CCN(C4COC4)CC3)cn2)c1=O,enzyme activity,inhibitor,,0.1 µM,inhibition,13%
O=c1[nH]c2ccccc2n1C1CCN(Cc2ccc(-c3[nH]c4cc5ncnc5cc4nc3-c3ccccc3)cc2)CC1,cell-free assay,,,0.5 µM,remaining signal,103%
C[C@H](C(=O)N[C@H]1COc2ccccc2[C@@H]1S(C)(=O)=O)c1ccc(F)cc1,enzyme activity,inhibitor,,10 µM,inhibition,-5%
O=C1c2c(O)cc(O)cc2OC(c2ccc(O)c(O)c2)C1O (stereo not drawn),enzyme activity,inhibitor,,80 µM,inhibition,53%
Nc1ncc(-c2nc(N3CCOCC3)nc(N3CCOCC3)n2)c(C(F)F)n1,binding,,competition with immobilised ligand,10 µM,remaining binding,57%
c1ccc(C(NCCNC(c2ccccc2)c2ccccc2)c2ccccc2)cc1,enzyme activity,inhibitor,,10 µM,inhibition,-24%
C#Cc1n[nH]c2c(-c3cn(C(C)c4ccccn4)c(=O)[nH]c3=O)cc(F)cc12 (stereo not drawn),enzyme activity,inhibitor,,1 µM,inhibition,9.4%
Cn1cncc1[C@](O)(COc1ccc(C#N)cc1-c1ccc(OC(F)(F)F)cc1)c1ccc(C#N)cc1,cell-free assay,,competition with immobilised ligand,1 µM,remaining binding,81%
Cc1nn(C)cc1-c1nc2c(N3CCN(Cc4ccc(Cl)cc4)CC3)c(Cl)cnc2[nH]1,binding,,competition with immobilised ligand,1 µM,remaining binding,100%
